Assay outcomes as filed in PubChem.
CHRM5 agonist: agonists of human muscarinic M5 receptor (CHRM5); P08912; actives 0.19% (n = 360,000); CHO-K1 hM5 cells, Fluo-8 calcium fluorescence; 0% DMSO wells, 100% maximal acetylcholine response; AID 624037; activation, % at 3 µM;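 active = activation above the run's mean over test compounds plus 3 SD, cut at about 23% in these data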;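 note: signal is peak over basal fluorescence ratio across the kinetic read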
CHRM1 PAM: human CHRM1 positive allosteric modulation | CHO-K1 hM1, Fluo-8 calcium fluorescence, ACh EC20; 0% = ACh EC20, 100% = maximal ACh | AID 588819 | actives 0.088% (n = 360,000) | activation, % at 3 µM | P11229; in the data active = activation above about 19%, passing the limit was not always enough
Target sequence (P11229 whole entry, looked up): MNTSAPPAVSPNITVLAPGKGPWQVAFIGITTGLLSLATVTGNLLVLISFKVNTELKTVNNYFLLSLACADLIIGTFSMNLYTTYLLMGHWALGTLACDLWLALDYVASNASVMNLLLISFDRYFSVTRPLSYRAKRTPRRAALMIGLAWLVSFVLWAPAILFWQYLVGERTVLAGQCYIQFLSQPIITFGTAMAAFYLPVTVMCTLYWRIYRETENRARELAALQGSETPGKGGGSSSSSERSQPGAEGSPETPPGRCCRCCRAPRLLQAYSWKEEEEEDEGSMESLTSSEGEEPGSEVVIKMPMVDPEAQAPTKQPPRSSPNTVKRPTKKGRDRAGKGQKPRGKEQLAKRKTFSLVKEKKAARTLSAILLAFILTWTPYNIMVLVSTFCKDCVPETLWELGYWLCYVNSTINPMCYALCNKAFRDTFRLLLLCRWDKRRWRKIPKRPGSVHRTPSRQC
CHRM1 agonist: agonists of human M1 muscarinic receptor. activation, % at 3 µM. P11229. CHO-K1 hM1, Fluo-8 calcium fluorescence, agonist mode; 0% DMSO, 100% acetylcholine EC100. AID 588814. actives 0.33% (n = 360,000);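 active = activation above the run's mean compound activation plus 3 SD, cut at about 16% in these data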;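 note: peak over basal fluorescence ratio within a 140 s kinetic read after compound addition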
CHRM5 PAM: positive allosteric modulators of human muscarinic M5 receptor; CHO-K1 hM5, Fluo-8 calcium, ACh EC20 PAM; 0% = ACh EC20, 100% = ACh EC100; P08912; actives 0.3% (n = 360,000); activation, % at 3 µM; AID 624038;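 active = activation above the run cutoff, the mean activation of all test compounds plus 3 SD, cut at about 18% in these data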
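Assay system: CHO-K1 hM5 cells / Incubation: Fluo-8 loading 80 min at 37 °C plus 30 min room temperature / Technique: Fluo-8 calcium dye fluorescence, kinetic read / Repeats: single replicate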
CHRM5 antagonist: antagonists of human muscarinic M5 receptor (CHRM5). inhibition, % at 3 µM. actives 0.59% (n = 360,000). CHO-hM5 cells, Fluo-8 calcium fluorescence, ACh EC80. P08912;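 active = inhibition above a per-plate cutoff, the mean of that plate's test compounds plus 3 SD, cut at about 27% in these data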;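 note: 0% = acetylcholine EC80 with DMSO and 100% = DMSO without agonist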
M1 antag: human CHRM1 antagonism | CHO-K1 hM1, Fluo-8 calcium fluorescence, ACh EC80 antagonist | inhibition, % at 3 µM | actives 1.3% (n = 360,000);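 active = percent inhibition above its own plate's cutoff, namely the mean of that plate's compound wells plus 3 SD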;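 note: peak over basal fluorescence ratio during 140 s after agonist addition; 0% = ACh EC80 plus DMSO and 100% = DMSO alone without agonist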
The depositor's hits bear a star; . = not tested or not shown. Rows were chosen to be rich in hits. Some 2.1% of all compounds tested hit in one or more screens of this group.

SMILES	CHRM5 agonist	CHRM1 PAM	CHRM1 agonist	CHRM5 PAM	CHRM5 antagonist	M1 antag
CC(C)CC1C(=O)N(Cc2cn(CCC3OCCO3)nn2)CCS(=O)(=O)N1Cc1ccc(-c2cccc(CO)c2)cc1 (configuration not stated)	1.1	-4.3	-2.8	-9.3	7.9	2.6
COC(=O)c1cc(-c2c[nH]c3ccccc23)n[nH]1	3.5	2.2	2.5	-0.8	1.3	-23.1
O=[N+]([O-])c1ccc(C2=NN(c3ccccc3)C(c3ccco3)C2)cc1 (configuration not stated)	213.6*	-21.8	77.7*	-31.0	76.9*	71.0*
CN(C)C(CNc1ncnc2sc3c(c12)CCCCC3)c1ccco1 (configuration not stated)	-19.2	-15.1	-7.5	4.3	9.3	16.6
O=C(NCCCN1CCC(Cc2ccccc2)CC1)C1CCC(=O)N1C1CCCC1 (configuration not stated)	-5.2	-10.4	-12.4	-13.2	5.0	13.2
CCOC(=O)c1cnn(-c2ncnc3sc4c(c23)CCC4)c1N	3.8	13.0	0.4	-3.8	3.6	-9.8
CSc1sc(-c2ccnc(SCC(=O)C(C)(C)C)n2)c2c1C(=O)CC(C)(C)C2	-2.3	9.0	-3.8	3.2	2.2	-15.0
CCOC(=O)C1CCN(CC(C)(C)NS(=O)(=O)c2ccc(C)cc2)CC1	-3.5	27.5*	-11.9	5.4	6.6	-26.5
CCOc1ccc(NS(=O)(=O)c2ccc(C(=O)NCc3ccccn3)cc2)cc1	32.5*	0.8	27.9*	-11.8	3.5	8.2
O=C(NNC(=S)NC(=O)c1cccs1)c1ccc(O)cc1	-3.6	17.0	-1.1	1.1	12.2	-21.5
O=C(NCCC1CC1(Cl)Cl)Nc1ccccc1 (configuration not stated)	-0.4	0.5	-1.9	-4.1	7.6	-1.4
COC(=O)CSc1nc2ccc(NC(=O)c3ccccc3C(=O)N3CCOCC3)cc2s1	2.9	-6.8	1.1	-11.9	17.6	8.0
CCN(CC#CCC1(O)c2ccccc2-c2ccccc21)C(C)C	-14.3	-22.3	-6.3	-49.7	38.6*	71.0*
NS(=O)(=O)c1ccc(NC(=O)/C=C/c2cccc(Cl)c2)cc1	-3.8	-2.6	-10.2	-1.6	2.2	1.4
Nc1sc(-c2ccccc2)n[n+]1Cc1cccc2cccnc12	-5.3	-24.6	-3.2	-13.2	5.8	65.8*
COc1ccc2ccccc2c1-c1sc(Nc2ccccc2)n[n+]1-c1ccc(F)cc1	28.1*	-19.6	7.3	-32.7	35.5*	28.1
COC(=O)C1=C(C)NC(=O)/C1=C\c1cc(C)n(-c2cccc(C)c2)c1C	-0.6	15.2	-2.9	4.7	-6.8	-18.8
CCc1ccc(C(=O)NCC2(c3ccccc3)CCOCC2)o1	4.2	17.4	-0.3	6.5	-6.3	-13.0
O=[N+]([O-])c1ccc(Oc2c(F)c(F)nc(N3CCCC3)c2F)cc1	-2.5	-12.5	-4.8	-10.1	4.2	27.8*
O=C(c1cc(Cl)cc(Cl)c1)N1CCC2CC1c1cc(N3CCCCC3)ccc12 (configuration not stated)	-3.2	-33.5	-10.9	-18.3	13.3	69.7*
O=C(NCCCn1ccnc1)c1cc2ccccc2o1	-0.4	6.3	-4.9	-0.8	6.2	-3.7
CCOC(=O)C1=C(C)N(C)C(=O)NC1c1cccc([N+](=O)[O-])c1 (configuration not stated)	-2.0	1.0	-7.3	3.9	2.5	4.3
CCOc1ccc(OCCSc2nc(N)cc(=O)[nH]2)cc1	4.9	1.3	1.5	-4.5	2.9	-9.0
O=C(CSc1nnc(-c2cccnc2)s1)Nc1ccnc2ccccc12	7.5	-13.6	-2.3	-17.8	26.7	34.4*
O=C(/C=C/Nc1cccc(C(F)(F)F)c1)c1ccc(Oc2ncccn2)cc1	4.0	4.0	0.9	9.1	-9.6	-6.8
SMILES	CHRM5 agonist	CHRM1 PAM	CHRM1 agonist	CHRM5 PAM	CHRM5 antagonist	M1 antag
CCCCn1c(CN2CCN(C)CC2)nc2ccccc21	-6.4	-26.4	-7.2	-18.9	22.3	31.0*
Cc1cccc(-c2nnc3n2N=C(c2ccccc2)CS3)c1	-4.6	7.2	-3.0	-7.2	8.2	-5.0
CN1CCN(NC(=O)c2cc(Br)ccc2Cl)CC1	-6.0	-0.6	-6.9	-13.4	27.2*	-0.1
Cc1cc(C(=O)N/N=C/c2c(C)[nH]n(-c3ccccc3)c2=O)n[nH]1	-3.6	14.5	-3.1	18.9*	-14.5	-12.8
O=C1C2CCCN2C(c2cccs2)N1c1ccc(F)cc1 (configuration not stated)	-2.7	2.9	-11.1	-2.2	7.0	-3.1
CN1C(CC(=O)Nc2ccc(Cl)cc2Cl)c2ccccc2CC1(C)C (configuration not stated)	-8.9	-19.8	-8.7	-9.2	11.6	33.7*
Cc1ncsc1CCC(=O)N1CCCC(C(=O)c2cccc(Cl)c2)C1 (configuration not stated)	-1.9	-13.5	-12.1	-5.6	5.0	18.2
CC(C)(C)C(O)(CC#CCN1CCCC1)c1ccccc1 (configuration not stated)	-13.0	-23.1	-5.2	-32.9	34.3*	98.3*
CCOC(=O)C1CCCN(C(=O)c2ccc(S(=O)(=O)N3CCCC3)cc2)C1 (configuration not stated)	5.5	-16.1	-2.6	-2.5	-2.6	38.8*
COc1ccc(NS(=O)(=O)c2cccc(C(=O)NCC(c3ccccc3OC)N3CCCC3)c2)cc1 (configuration not stated)	-10.2	-24.7	-6.2	-34.2	20.9	81.8*
COc1ccc([C@@H]2CC=C(C(=O)O)[C@H](c3ccc(F)cc3)N2S(=O)(=O)c2ccccc2C)cc1	-0.6	4.9	-6.3	9.0	0.7	-0.7
CC(=O)Nc1ccc(CN2CCCC(C(=O)c3ccc(C(F)(F)F)cc3)C2)cc1 (configuration not stated)	-11.0	-37.5	-15.5	-4.8	-7.6	50.9*
CSc1ccc(CN2CCN(Cc3ccc([N+](=O)[O-])cc3)CC2)cc1	-8.8	-26.1	-7.5	-21.6	7.5	41.4*
O=C(Nc1cccc(C(F)(F)F)c1)N1CCC(c2nc(-c3ccc(F)cc3)no2)CC1	-1.6	-34.1	-9.4	-22.6	38.8*	65.4*
CC1(c2ccc3ccccc3c2)NC(=O)N(CC(=O)N2CCN(Cc3ccc(C#N)cc3)CC2)C1=O (configuration not stated)	7.3	2.1	2.6	-12.0	14.0	14.0
Cn1nc(C(F)(F)F)c(-c2ccc(F)cc2)c1NC(=O)c1ccco1	3.0	23.8	-1.9	15.6	-14.2	-20.4
